Assay outcomes deposited in PubChem by several laboratories.
tolC growth inh: growth inhibitors of E. coli tolC mutant, primary screen, strain BW25113 ΔtolC::kan, 384-well; AID 573, 2007; growth inhibition, % at 10 µM (by protocol); actives 2.2% (n = 65,000); OD615;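 active = growth inhibition at or above a cutoff equal to the mean over every tested compound plus 3 SD, cut at about 60% in these data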;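 also: growth measured after 20 h incubation at 37 °C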
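Assay system: tolC-deleted E. coli BW25113. Medium: kanamycin-containing LB broth (50 µg/mL). Dosing: 10 µM final, single dose. Timing: bacterial growth with compound for 20 h at 37 °C. Detection: A615 absorbance measurement. Read-out basis: growth inhibition in percent.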
Ecoli WT expand: growth inhibitors of wild-type E. coli, primary screen, strain BW25113, expanded library, OD600 | OD600 absorbance | actives 0.15% (n = 98,000) | AID 710, 2007 | growth inhibition, % at 100 µM;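 active = growth inhibition above about 50% at one test dose, limit read from the data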;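 also: growth measured after 20 h incubation at 37 °C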
PostGolgi yeast: phenotypic screen on post-Golgi transport, primary screen. post-Golgi transport phenotypic cell assay. inhibition, % at 10 µM. actives 0.9% (n = 98,000). AID 739, 2007;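 also: yeast cells grown in 1536-well plates; yeast grown about 18 h at 30C before absorbance read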
PLAP activator: PLAP enzyme activators, biochemical, luminescence, HTS; purified PLAP enzyme, luminescent substrate read-out; hits give high values; activation fold at 20 µM; actives 1.2% (n = 96,000); in the data active = activation fold above about 2
Target sequence (P05187 whole entry, looked up): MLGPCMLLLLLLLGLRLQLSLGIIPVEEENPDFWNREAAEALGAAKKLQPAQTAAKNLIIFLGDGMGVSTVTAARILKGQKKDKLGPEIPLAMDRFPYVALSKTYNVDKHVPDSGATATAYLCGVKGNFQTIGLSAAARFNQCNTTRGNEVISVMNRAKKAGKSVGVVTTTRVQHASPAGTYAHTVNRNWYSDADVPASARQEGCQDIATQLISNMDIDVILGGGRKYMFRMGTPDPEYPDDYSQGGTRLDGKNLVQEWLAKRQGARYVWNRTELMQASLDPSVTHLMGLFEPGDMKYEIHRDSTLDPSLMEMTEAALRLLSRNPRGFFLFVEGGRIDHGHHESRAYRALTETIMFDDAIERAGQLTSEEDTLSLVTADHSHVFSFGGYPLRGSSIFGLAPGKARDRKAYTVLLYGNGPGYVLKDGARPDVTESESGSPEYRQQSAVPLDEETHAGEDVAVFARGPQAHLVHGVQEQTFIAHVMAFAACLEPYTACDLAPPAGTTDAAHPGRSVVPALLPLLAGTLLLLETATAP
PostGolgi ctrl: growth inhibition of yeast control strain, primary screen, counter-screen for post-Golgi transport modulator project; efflux-deficient yeast background strain, growth absorbance A615, 16 h; inhibition, % at 10 µM; actives 5% (n = 98,000); AID 738, 2007
* = called active by the depositor. Shown are actives, neighbours in structure and some others; about 7.2% of the full set was active somewhere. Rule as the data show it, unless noted: active = inhibition above about 30%; inactive = the rest.

For N#CCSc1n[nH]c2nc3c(c(=O)n12)C1(CCCC1)Cc1ccccc1-3 the results were tolC growth inh 98*, Ecoli WT expand 7, PostGolgi yeast 1, PLAP activator 1 and PostGolgi ctrl 21.
`CC(=O)c1ccc(N2CCN(C(=O)C3(S(=O)(=O)c4ccc(Cl)cc4)CC3)CC2)cc1` gave tolC growth inh 13, Ecoli WT expand -10, PostGolgi yeast -21, PLAP activator 1.5 and PostGolgi ctrl 27.
`COCc1nc2ccccc2n1Cc1ccc(Br)cc1` gave tolC growth inh 47, Ecoli WT expand 6, PostGolgi yeast -3, PLAP activator 1 and PostGolgi ctrl 36*.
`CC(=O)Nc1cccc(NC(=O)CSc2ncc(-c3ccc(Cl)cc3)n2Cc2ccco2)c1` gave tolC growth inh 94*, Ecoli WT expand -8, PostGolgi yeast -4, PLAP activator 1.8 and PostGolgi ctrl 37*.
Cc1ccccc1-c1cc(C(=O)Nc2sc(C)c(C)c2C(N)=O)c2ccccc2n1 was read as Ecoli WT expand -7, PostGolgi yeast 13, PLAP activator 1.5 and PostGolgi ctrl 39*.
O=c1cc2c(nn1Cc1ccc(Cl)cc1Cl)-c1ccccc1CC2 was read as Ecoli WT expand -14, PostGolgi yeast -2, PLAP activator 0.9 and PostGolgi ctrl 27.
`CCc1c(C)c(C#N)c2nc3ccccc3n2c1NCCN(C)C` gave tolC growth inh 3, Ecoli WT expand -1, PostGolgi yeast -5, PLAP activator 1.5 and PostGolgi ctrl 42*.
Screening CCOc1ccc2cc(C#N)c(SCC(=O)N3CCCC3)nc2c1 returned tolC growth inh 1.
CCC(C)n1c(=O)c(C(=O)Nc2ccccc2S(N)(=O)=O)c(O)c2ccccc21 (stereo not drawn) was read as tolC growth inh 83*, Ecoli WT expand -5, PostGolgi yeast 12, PLAP activator 1.3 and PostGolgi ctrl 30*.
Cc1ccc(S(=O)(=O)C2(C(=O)Nc3cccc(F)c3)CC2)cc1 was read as tolC growth inh -2, Ecoli WT expand 8, PostGolgi yeast -3, PLAP activator 0.8 and PostGolgi ctrl 3.
CCN1CCN(C(c2cccs2)C(C)NC(=O)C(C)C)CC1 (stereo not drawn) was read as tolC growth inh -7, Ecoli WT expand 6, PostGolgi yeast -3 and PostGolgi ctrl -15.
`Cc1cccc(-n2c(CCn3nc(C)c([N+](=O)[O-])c3C)n[nH]c2=S)c1` gave Ecoli WT expand -1, PostGolgi yeast -4, PLAP activator 2.1* and PostGolgi ctrl 13.
CCN(CC)CCCN1C(=O)C(O)=C(C(C)=O)C1c1ccc(OC)cc1OC (stereo not drawn) was read as tolC growth inh 10.
For Cc1nc(N2CCN(Cc3ccccc3)CC2)nc2c1C(=O)CC(c1ccco1)C2 (stereo not drawn) the results were tolC growth inh 79*, Ecoli WT expand -8, PostGolgi yeast -6, PLAP activator 1.4 and PostGolgi ctrl -6.
Screening COC(=O)c1ccc2c(c1)N(Cc1cc(C)ccc1C)C(=O)c1ccccc1S2=O (stereo not drawn) returned tolC growth inh -14.
For O=C(c1cc2n(n1)C(C(F)(F)F)CC(c1ccc(F)cc1)N2)N1CCCC1 (stereo not drawn) the results were tolC growth inh 3, Ecoli WT expand 0, PostGolgi yeast 1, PLAP activator 1.3 and PostGolgi ctrl 11.
Screening O=C1CCCC2=C1C(c1ccc(Cl)cc1)C1C(=O)c3ccccc3C1=N2 (stereo not drawn) returned Ecoli WT expand -8, PostGolgi yeast 10, PLAP activator 1.1 and PostGolgi ctrl 43*.
C=CCOCC(O)CS(=O)(=O)Cc1ccc(Cl)cc1 (stereo not drawn) was read as Ecoli WT expand 3, PostGolgi yeast 1, PLAP activator 0.8 and PostGolgi ctrl -3.
Screening CNc1nc(SCc2ccc(C)cc2)nc2c1CCCC2 returned Ecoli WT expand -1, PostGolgi yeast 10, PLAP activator 0.8 and PostGolgi ctrl 33*.
For COc1cc2[nH]c(=O)n(CCCCCC(=O)NCCc3c[nH]c4ccccc34)c(=O)c2cc1OC the results were Ecoli WT expand -8, PostGolgi yeast -1, PLAP activator 1.7 and PostGolgi ctrl -2.
Screening COc1ccc(CNc2ccc3cn[nH]c3c2)c(OC)c1OC returned tolC growth inh -11, Ecoli WT expand -7, PostGolgi yeast -5, PLAP activator 2* and PostGolgi ctrl -1.
Screening O=C(CC1C(=O)NCCN1C(=S)Nc1ccccc1)Nc1ccc2c(c1)OCCO2 (stereo not drawn) returned Ecoli WT expand 0, PostGolgi yeast -1, PLAP activator 1 and PostGolgi ctrl 4.
COc1ccc(OC)c(C2=NOC(C(=O)N3CCCc4ccccc43)C2)c1 (stereo not drawn) was read as Ecoli WT expand 0, PostGolgi yeast -7, PLAP activator 1.3 and PostGolgi ctrl 8.
Cc1ccc(OCCSc2ncnc3nc[nH]c23)cc1 was read as Ecoli WT expand -4, PostGolgi yeast 2, PLAP activator 2.4* and PostGolgi ctrl 4.
Screening CC(C)(C)c1ccc(OCC(=O)Nc2ccc(-c3nc4cccnc4o3)cc2)cc1 returned Ecoli WT expand 0, PostGolgi yeast -9, PLAP activator 2* and PostGolgi ctrl -6.
For Cc1nn(C(C)(C)C)c(OC(=O)c2ccco2)c1Sc1ccccc1 the results were Ecoli WT expand 7, PostGolgi yeast 4, PLAP activator 1 and PostGolgi ctrl 36*.
Screening COCCn1nnnc1C(C(C)C)N(Cc1cccnc1)Cc1cc2cc(OC)ccc2[nH]c1=O (stereo not drawn) returned tolC growth inh -5, Ecoli WT expand 8, PostGolgi yeast 5, PLAP activator 1.4 and PostGolgi ctrl -2.
Screening O=c1c(-c2nnc(SCc3ccc(Cl)cc3)o2)cccn1Cc1ccccc1 returned Ecoli WT expand -17, PostGolgi yeast 11, PLAP activator 1.1 and PostGolgi ctrl 61*.
COc1cc(/C=C/c2cc(OC(C)=O)c3ccccc3n2)c(OC(C)=O)c([N+](=O)[O-])c1 was read as Ecoli WT expand -8, PostGolgi yeast -5, PLAP activator 0.9 and PostGolgi ctrl -3.
For Cc1cccc(-c2c3c(=O)n(C)c(=O)n(C)c3cn2CC2CCCO2)c1 (stereo not drawn) the results were tolC growth inh 23, Ecoli WT expand -2, PostGolgi yeast 9, PLAP activator 1.1 and PostGolgi ctrl -3.
Clc1cccc(CSc2nnc(-c3ccccn3)n2Cc2ccco2)c1 was read as tolC growth inh 100*, Ecoli WT expand -6, PostGolgi yeast 0, PLAP activator 1.6 and PostGolgi ctrl 20.
`CC(C)(C)NC(=O)C(c1ccco1)N(C(=O)Cn1nnc(-c2ccc(F)cc2)n1)c1cccc(F)c1` (stereo not drawn) gave tolC growth inh 67*, Ecoli WT expand 2, PostGolgi yeast 2 and PostGolgi ctrl 36*.
Screening Cc1[nH]n(-c2ccccc2)c(=O)c1C=Nc1cnc2ccccc2c1 returned Ecoli WT expand 9, PostGolgi yeast 6, PLAP activator 2.1* and PostGolgi ctrl -3.
